# Measured values published in PubChem BioAssay AID624164 (Southern Research Specialized Biocontainment Screening …, 2012).
# pIC50: −log10 of the molar value. Activity calls are given as the source filed them.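 How the source made its calls: active means inhibition of 30% or more at any tested concentration; inactive means the rest.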
# Target: Leucine aminopeptidase (Plasmodium falciparum (isolate 3D7)) (UniProt Q8IL11)
# Assay: PFM17LAP inhibitors, dose response, selectivity assay for PFM1AAP inhibitor project, biochemical, QFRET, H-Leu-NHMec substrate, set 3 (AID 624164)
# Settings: purified rPFM17LAP, H-Leu-NHMec fluorogenic cleavage
# Method in brief: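 Material: recombinant PFM17LAP enzyme / Quantity: enzyme 5 µg/mL / Schedule: enzyme reaction with compound, 90 min at room temperature / Technique: fluorescence of released NHMec, excitation 370 nm, emission 460 nm / Reagent: H-Leu-NHMec 0.1 mM / Compound: ten twofold doses from 100 µM, 2% DMSO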
# Leucine aminopeptidase (Plasmodium falciparum (isolate 3D7)), sequence (Q8IL11 whole entry, looked up): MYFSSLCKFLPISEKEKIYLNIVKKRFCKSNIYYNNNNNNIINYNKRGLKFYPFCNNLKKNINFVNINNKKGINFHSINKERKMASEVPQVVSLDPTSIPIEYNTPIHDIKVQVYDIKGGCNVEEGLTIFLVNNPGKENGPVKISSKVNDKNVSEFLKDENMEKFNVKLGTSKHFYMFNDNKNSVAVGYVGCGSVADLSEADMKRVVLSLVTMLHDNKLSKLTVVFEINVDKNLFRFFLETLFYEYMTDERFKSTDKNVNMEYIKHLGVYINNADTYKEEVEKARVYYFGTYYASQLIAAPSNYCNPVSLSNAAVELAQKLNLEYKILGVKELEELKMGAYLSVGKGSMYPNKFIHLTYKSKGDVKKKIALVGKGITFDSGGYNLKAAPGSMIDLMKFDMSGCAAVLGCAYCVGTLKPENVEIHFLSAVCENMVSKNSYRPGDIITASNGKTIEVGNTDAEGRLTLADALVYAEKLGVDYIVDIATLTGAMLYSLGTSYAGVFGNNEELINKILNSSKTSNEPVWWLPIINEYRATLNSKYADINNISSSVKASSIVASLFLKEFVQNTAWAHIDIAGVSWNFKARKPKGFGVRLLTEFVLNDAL
row,SMILES,pIC50
1,O=C(NCc1ccc2c(c1)OCO2)C1CCN(S(=O)(=O)c2ccc(Cl)s2)CC1,4.45
2,O=C(NCc1ccc2c(c1)OCO2)C1CCN(S(=O)(=O)c2ccc(Br)s2)CC1,4.79
3,O=C(NCc1cccc(F)c1)C1CCN(S(=O)(=O)c2ccc(Br)s2)CC1,4.61
4,O=C(NCc1ccccc1F)C1CCN(S(=O)(=O)c2ccc(Cl)s2)CC1,4.30
5,O=C(NCc1cccc(F)c1)C1CCN(S(=O)(=O)c2ccc(Cl)s2)CC1,4.30
6,O=C(NCc1cccc(F)c1)C1CCN(S(=O)(=O)c2ccc(Br)cc2)CC1,4.30
7,O=C(NCc1ccc(F)cc1)C1CCN(S(=O)(=O)c2ccc(Cl)s2)CC1,4.36
8,O=C(NCc1ccc(F)cc1)C1CCN(S(=O)(=O)c2ccc(Br)s2)CC1,4.35

# Second part, the compound after the results:
row,pIC50,SMILES
1,4.08,O=C(NCc1ccccc1F)C1CCN(S(=O)(=O)c2ccc(Br)cc2)CC1
2,4.55,O=C(NCc1ccccc1F)C1CCN(S(=O)(=O)c2ccc(Br)s2)CC1

# Same assay, conditions: purified rPFM17LAP, H-Leu-NHMec fluorogenic cleavage; at 50 µM (top of the series)
row,inhibition,SMILES
1,inactive,O=C(NCc1ccc2c(c1)OCO2)C1CCN(S(=O)(=O)c2sccc2Br)CC1

# Same assay, conditions: purified rPFM17LAP, H-Leu-NHMec fluorogenic cleavage; at 100 µM (top of the series)
row,SMILES,inhibition
1,O=C(NCCc1ccc2c(c1)OCO2)C1CCN(S(=O)(=O)c2ccc(Br)s2)CC1,inactive
2,O=C(NCc1ccc2c(c1)OCO2)C1CCN(S(=O)(=O)c2cc(Br)c(Br)s2)CC1,inactive
3,O=C(NCc1cccc(F)c1)C1CCN(S(=O)(=O)c2sccc2Br)CC1,inactive
4,O=C(NCCc1ccc2c(c1)OCO2)C1CCN(S(=O)(=O)c2cc(Br)c(Br)s2)CC1,inactive
5,O=C(NCCc1ccc2c(c1)OCO2)C1CCN(S(=O)(=O)c2ccc(Cl)s2)CC1,inactive
6,O=C(NCc1ccccc1F)C1CCN(S(=O)(=O)c2cc(Br)c(Br)s2)CC1,inactive

# The remaining lines, values ahead:
row,inhibition,SMILES
1,inactive,O=C(NCc1ccccc1F)C1CCN(S(=O)(=O)c2sccc2Br)CC1
2,inactive,O=C(Nc1ccc2c(c1)OCO2)C1CCN(S(=O)(=O)c2ccc(Cl)s2)CC1
3,inactive,O=C(NCc1ccc2c(c1)OCO2)C1CCN(S(=O)(=O)c2ccc(Br)cc2)CC1
4,inactive,O=C(NCc1ccc(F)cc1)C1CCN(S(=O)(=O)c2sccc2Br)CC1
5,inactive,O=C(NCc1ccc(F)cc1)C1CCN(S(=O)(=O)c2ccc(Br)cc2)CC1
6,inactive,O=C(Nc1ccc2c(c1)OCO2)C1CCN(S(=O)(=O)c2sccc2Br)CC1
7,inactive,O=C(Nc1ccc2c(c1)OCO2)C1CCN(S(=O)(=O)c2cc(Br)c(Br)s2)CC1
8,inactive,O=C(Nc1ccc2c(c1)OCO2)C1CCN(S(=O)(=O)c2ccc(Br)s2)CC1
9,inactive,O=C(NCc1cccc(F)c1)C1CCN(S(=O)(=O)c2cc(Br)c(Br)s2)CC1
10,inactive,O=C(NCCc1ccc2c(c1)OCO2)C1CCN(S(=O)(=O)c2sccc2Br)CC1
11,inactive,O=C(NCc1ccc(F)cc1)C1CCN(S(=O)(=O)c2cc(Br)c(Br)s2)CC1
12,inactive,O=C(Nc1ccc2c(c1)OCO2)C1CCN(S(=O)(=O)c2ccc(Br)cc2)CC1
13,inactive,O=C(NCCc1ccc2c(c1)OCO2)C1CCN(S(=O)(=O)c2ccc(Br)cc2)CC1
